How the values were obtained:
[1] = molecular target: Mitogen-activated protein kinase 8 (Homo sapiens, UniProt P45983); assay: Inhibition of recombinant JNK1 after 60 mins by TR-FRET assay
[2] = molecular target: Mitogen-activated protein kinase 9 (Homo sapiens, UniProt P45984); assay: Inhibition of recombinant JNK2 after 60 mins by TR-FRET assay
[3] = molecular target: Mitogen-activated protein kinase 10 (Homo sapiens, UniProt P53779); assay: Inhibition of recombinant JNK3 after 60 mins by TR-FRET assay
Mitogen-activated protein kinase 10, sequence (P53779 whole entry): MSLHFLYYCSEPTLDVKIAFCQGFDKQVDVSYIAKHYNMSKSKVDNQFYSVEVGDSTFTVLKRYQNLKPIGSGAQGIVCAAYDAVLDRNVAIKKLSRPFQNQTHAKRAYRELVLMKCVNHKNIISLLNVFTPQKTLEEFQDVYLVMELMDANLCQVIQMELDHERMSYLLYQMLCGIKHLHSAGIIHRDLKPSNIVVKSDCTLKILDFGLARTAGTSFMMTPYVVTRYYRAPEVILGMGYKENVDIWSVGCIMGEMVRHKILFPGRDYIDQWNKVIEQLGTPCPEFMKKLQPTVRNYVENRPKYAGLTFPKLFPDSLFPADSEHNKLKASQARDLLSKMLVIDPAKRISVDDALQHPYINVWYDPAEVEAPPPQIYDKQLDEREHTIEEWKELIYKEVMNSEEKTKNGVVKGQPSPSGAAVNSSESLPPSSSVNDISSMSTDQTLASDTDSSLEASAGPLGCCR

[4] = Metabolic stability in mouse liver microsomes assessed as compound remaining after 30 mins; type: ADME, Microsome; conditions: read-out: Stability
Summary of the method: (§1)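 Test compound incubated with mouse or human liver microsomes for 30 min. Read-out is the percent of parent compound remaining at the end of the incubation.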

[5] = Metabolic stability in human liver microsomes assessed as compound remaining after 30 mins; type: ADME, Microsome; conditions: read-out: Stability; summary of the method: as §1
[6] = molecular target: Mitogen-activated protein kinase 1 (Homo sapiens, UniProt P28482); assay: Inhibition of recombinant Erk2 after 60 mins by TR-FRET assay
Mitogen-activated protein kinase 1, sequence (P28482 whole entry): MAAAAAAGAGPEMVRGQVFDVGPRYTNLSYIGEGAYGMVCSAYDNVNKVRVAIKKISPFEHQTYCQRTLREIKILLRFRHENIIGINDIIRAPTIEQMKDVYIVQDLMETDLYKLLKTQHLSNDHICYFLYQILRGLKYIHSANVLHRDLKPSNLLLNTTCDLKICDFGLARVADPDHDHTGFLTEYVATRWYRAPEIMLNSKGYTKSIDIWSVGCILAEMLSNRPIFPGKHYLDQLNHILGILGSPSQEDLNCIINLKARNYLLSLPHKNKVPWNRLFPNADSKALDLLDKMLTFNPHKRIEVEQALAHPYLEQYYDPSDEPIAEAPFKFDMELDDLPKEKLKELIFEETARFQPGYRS

[7] = molecular target: Mitogen-activated protein kinase 14 (Homo sapiens, UniProt Q16539); assay: Inhibition of recombinant p38alpha after 60 mins by TR-FRET assay
Mitogen-activated protein kinase 14, sequence (Q16539 whole entry): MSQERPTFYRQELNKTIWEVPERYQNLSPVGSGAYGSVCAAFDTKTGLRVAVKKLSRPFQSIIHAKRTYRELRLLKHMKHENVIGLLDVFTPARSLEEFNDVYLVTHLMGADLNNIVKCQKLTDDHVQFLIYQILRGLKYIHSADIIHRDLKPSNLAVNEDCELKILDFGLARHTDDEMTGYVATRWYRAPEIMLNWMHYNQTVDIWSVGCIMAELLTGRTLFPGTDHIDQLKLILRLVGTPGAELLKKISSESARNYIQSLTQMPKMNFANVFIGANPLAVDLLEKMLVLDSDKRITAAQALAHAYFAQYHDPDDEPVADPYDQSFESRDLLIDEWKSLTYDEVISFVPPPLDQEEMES

MDR1 = assay: Permeability from apical to basolateral side of MDCK cells expressing MDR1 after 120 mins; type: ADME, cell-based, Canis lupus familiaris; conditions: dog, read-out: permeability

Mitogen-activated protein kinase 8, sequence (P45983 whole entry): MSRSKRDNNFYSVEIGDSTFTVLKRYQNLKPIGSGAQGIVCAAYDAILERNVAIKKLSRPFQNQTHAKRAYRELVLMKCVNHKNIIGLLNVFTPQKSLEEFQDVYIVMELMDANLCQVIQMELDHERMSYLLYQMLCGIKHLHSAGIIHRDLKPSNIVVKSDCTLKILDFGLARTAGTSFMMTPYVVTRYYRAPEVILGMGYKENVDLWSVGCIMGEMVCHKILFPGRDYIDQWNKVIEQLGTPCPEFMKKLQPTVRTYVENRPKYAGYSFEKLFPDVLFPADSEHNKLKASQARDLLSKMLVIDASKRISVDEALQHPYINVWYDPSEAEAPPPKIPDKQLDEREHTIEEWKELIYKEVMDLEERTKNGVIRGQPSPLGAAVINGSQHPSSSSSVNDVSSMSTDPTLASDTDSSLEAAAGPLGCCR
Mitogen-activated protein kinase 9, sequence (P45984 whole entry): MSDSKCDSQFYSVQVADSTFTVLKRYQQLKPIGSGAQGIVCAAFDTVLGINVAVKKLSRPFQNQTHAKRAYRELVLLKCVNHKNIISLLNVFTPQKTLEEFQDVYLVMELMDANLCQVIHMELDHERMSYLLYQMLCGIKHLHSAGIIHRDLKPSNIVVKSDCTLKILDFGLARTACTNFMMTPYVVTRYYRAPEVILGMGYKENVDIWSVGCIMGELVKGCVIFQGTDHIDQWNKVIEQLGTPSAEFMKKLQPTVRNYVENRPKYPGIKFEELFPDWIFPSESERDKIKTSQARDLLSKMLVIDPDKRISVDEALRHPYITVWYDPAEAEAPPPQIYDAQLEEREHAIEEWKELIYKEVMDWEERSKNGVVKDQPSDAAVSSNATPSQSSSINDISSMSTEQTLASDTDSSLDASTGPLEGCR

Structure (SMILES) | IC50 [1] [µM] | IC50 [2] [µM] | IC50 [3] [µM] | remaining at 0.5 h [4] [%] | remaining at 0.5 h [5] [%] | IC50 [6] [µM] | IC50 [7] [µM] | Papp A→B at 2 h (MDR1) [×10⁻⁶ cm/s]
COCCNC(=O)c1sccc1NC(=O)Cc1ccccc1 | 2.3 | > 50 | 3.8 | – | – | – | – | –
COC(=O)c1sccc1NC(=O)Cc1ccccc1-c1c[nH]nn1 | 7 | 35 | 12.6 | – | – | – | – | –
CC(=O)c1sccc1NC(=O)Cc1ccccc1 | 6.3 | > 50 | 17 | – | – | – | – | –
COc1ccc(CC(=O)Nc2ccsc2-c2c[nH]c(C)n2)cc1 | 23.4 | > 50 | 27 | 0 | 17 | > 50 | > 50 | 33.8
COC(=O)c1sccc1NC(=O)Cc1ccc(-c2ccncc2)cc1 | 0.46 | > 50 | 0.69 | – | – | – | – | –
COc1ccc(CC(=O)Nc2ccsc2-c2nc(N)n[nH]2)cc1 | – | 8.7 | – | 44 | 87 | > 50 | > 50 | 24.3
COCCN(C)C(=O)c1sccc1NC(=O)Cc1ccccc1 | – | > 50 | > 50 | – | – | – | – | –
COC(=O)c1sccc1NC(=O)Cc1cccc2cnccc12 | 0.27 | 3.1 | 0.61 | – | – | > 50 | > 50 | –
COC(=O)c1sccc1NC(=O)Cc1ccc(C(F)(F)F)cc1 | 2 | > 50 | 6.9 | – | – | – | – | –
NC(=O)c1sccc1NC(=O)Cc1ccccc1 | 2.6 | > 50 | 4.4 | – | – | – | – | –
C=C(C)c1sccc1NC(=O)Cc1ccccc1 | – | – | > 50 | – | – | – | – | –
CCOC(=O)c1sccc1NC(=O)Cc1ccccc1 | 0.3 | 46.6 | 0.7 | – | – | – | – | –
COC(=O)c1sccc1NC(=O)Cc1ccc2ccccc2c1 | 0.6 | > 50 | 3.9 | – | – | – | – | –
COC(=O)c1sccc1NC(=O)Cc1cccs1 | – | 21.4 | – | – | – | – | – | –
COc1ccc(CC(=O)Nc2ccsc2-n2nccn2)cc1 | 0.83 | 5 | 1.5 | 1 | 0 | – | – | 15
COC(=O)c1nonc1NC(=O)Cc1cccc2ccccc12 | > 50 | > 50 | > 50 | – | – | – | – | –
COc1ccc(CC(=O)Nc2ccsc2-c2cnccn2)cc1 | 1.1 | 5.7 | 1.5 | 0 | 0 | > 50 | > 50 | 22.2
COc1ccc(CC(=O)Nc2ccsc2-c2ncco2)cc1 | – | 11.9 | – | 9 | 14 | – | – | –
COC(=O)c1sccc1NC(=O)Cc1ccncc1 | 6.6 | > 50 | 17.2 | – | – | – | – | –
COc1ccc(CC(=O)Nc2ccsc2-n2cncn2)cc1 | 43.6 | > 50 | 45.6 | – | – | – | – | –
O=C(Cc1ccccc1)Nc1ccsc1CO | – | – | > 50 | – | – | – | – | –
COc1ccc(CC(=O)Nc2ccsc2N2CCOC2=O)cc1 | > 50 | > 50 | 37 | 26 | 83 | – | – | 26
COc1ccc(CC(=O)Nc2ccsc2-c2nc(C(F)(F)F)n[nH]2)cc1 | 3.4 | 15 | 5.9 | 8 | 71 | > 50 | > 50 | –
COC(=O)c1sccc1NC(=O)Cc1ccccc1 | 0.7 | 22.8 | 2.7 | – | – | – | – | –
CC(C)OC(=O)c1sccc1NC(=O)Cc1ccccc1 | 0.5 | 47.7 | 1.4 | – | – | – | – | –
COC(=O)c1sccc1NC(=O)Cc1ccc(-n2ccnc2)cc1 | 1 | > 50 | 1.6 | – | – | – | – | –
COC(=O)c1sccc1NC(=O)Cc1ccc(OC)cc1 | 0.8 | 14.1 | 1 | – | – | – | – | –
C/C(=N/O)c1sccc1NC(=O)Cc1ccccc1 | – | – | 29 | – | – | – | – | –

More lines, now with the values ahead:

IC50 [1] [µM] | IC50 [2] [µM] | IC50 [3] [µM] | remaining at 0.5 h [4] [%] | remaining at 0.5 h [5] [%] | IC50 [6] [µM] | IC50 [7] [µM] | Papp A→B at 2 h (MDR1) [×10⁻⁶ cm/s] | Structure (SMILES)
0.25 | 2.4 | 0.55 | 1 | 1 | – | – | – | Cc1n[nH]c(-c2sccc2NC(=O)Cc2cccc3ccccc23)n1
> 50 | > 50 | > 50 | – | – | – | – | – | COC(=O)c1nnsc1NC(=O)Cc1cccc2ccccc12
> 50 | > 50 | > 50 | – | – | – | – | – | COC(=O)c1cccnc1NC(=O)Cc1cccc2ccccc12
> 50 | > 50 | > 50 | – | – | – | – | – | CCOC(=O)c1c(C)nsc1NC(=O)Cc1cccc2ccccc12
– | > 50 | – | 0 | 5 | – | – | – | O=C(Cc1cccc2ccccc12)Nc1ccsc1-c1cc[nH]n1
1.8 | 16.3 | 2.1 | 0 | 4 | – | – | – | Cc1nnc(-c2sccc2NC(=O)Cc2cccc3ccccc23)o1
2.1 | 13.1 | 1.7 | – | – | – | – | – | COC(=O)c1ccccc1NC(=O)Cc1cccc2ccccc12
2.1 | 26.7 | 5.4 | – | – | > 50 | > 50 | – | COC(=O)c1n[nH]cc1NC(=O)Cc1cccc2ccccc12
6.4 | 23.6 | 6.5 | – | – | – | – | – | COC(=O)c1cnccc1NC(=O)Cc1cccc2ccccc12
0.53 | 3 | 0.92 | 1 | 11 | – | – | – | O=C(Cc1cccc2ccccc12)Nc1ccsc1-c1ncn[nH]1
0.3 | 3 | 0.61 | – | – | – | – | – | COC(=O)c1sccc1NC(=O)Cc1cccc2ncccc12
– | 1.5 | – | 1 | 2 | – | – | – | Cc1cc(-c2sccc2NC(=O)Cc2cccc3ccccc23)n[nH]1
> 50 | > 50 | > 50 | – | – | – | – | – | Cc1ccncc1NC(=O)Cc1cccc2ccccc12
– | > 50 | > 50 | – | – | – | – | – | Cc1nccnc1NC(=O)Cc1cccc2ccccc12
0.89 | 9.9 | 0.9 | – | – | – | – | – | COC(=O)c1cscc1NC(=O)Cc1cccc2ccccc12
26.9 | > 50 | 9 | 0 | 17 | – | – | – | O=C(Cc1cccc2ccccc12)Nc1ccsc1-n1ccnc1
3.2 | 27.1 | 5.3 | 1 | 7 | – | – | – | O=C(Cc1cccc2ccccc12)Nc1ccsc1-c1nnco1
30.3 | > 50 | 31.5 | 1 | 1 | – | – | – | Cc1nc(-c2sccc2NC(=O)Cc2cccc3ccccc23)n(C)n1
0.4 | 14.6 | 1.5 | – | – | – | – | – | COC(=O)c1sccc1NC(=O)Cc1cccc2ccccc12
> 50 | > 50 | > 50 | – | – | – | – | – | COC(=O)c1scnc1NC(=O)Cc1cccc2ccccc12
24.1 | > 50 | 42.5 | 0 | 0 | – | – | – | Cn1ccc(-c2sccc2NC(=O)Cc2cccc3ccccc23)n1

Reference: ChEMBL document CHEMBL1287787, “Design and synthesis of disubstituted thiophene and thiazole based inhibitors of JNK” (Bioorg Med Chem Lett, 2010)
